{"source": "ChEMBL document CHEMBL1122089", "about": "“Synthesis and biological activity of some very hydrophobic superagonist analogues of luteinizing hormone-releasing hormone” (1982)", "key": {"Rattus norvegicus [1]": {"species_on_record": "Rattus norvegicus", "experiment": "Suppression of estrus cyclicity in rat.", "type": "functional", "method_in_brief": "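Adult female Sprague-Dawley rats (~160 g), groups of 10, 14:10 light/dark, food and water ad libitum. Compound in 0.1% BSA-saline vehicle given sc twice daily (0800, 1630 h), 0.1 or 0.2 mL/injection, 14 consecutive days; at least four doses at 2-fold dilutions; vehicle and positive controls. Daily vaginal lavage; percent of rats in persistent diestrus from day 4 plotted against log dose; ED50 in µg/injection.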"}, "Rattus norvegicus [2]": {"species_on_record": "Rattus norvegicus", "experiment": "Suppression of estrus cyclicity in rat relative to [D-Trp6, ProNHEt9].", "type": "functional"}}, "data": [{"smiles": "CCNC(=O)[C@@H]1CCCN1C(=O)[C@H](CCCN=C(N)N)NC(=O)[C@H](CC(C)C)N(C)C(=O)[C@@H](Cc1ccc2ccccc2c1)NC(=O)[C@H](Cc1ccc(O)cc1)NC(=O)[C@H](CO)NC(=O)[C@H](Cc1c[nH]c2ccccc12)NC(=O)[C@H](Cc1c[nH]cn1)NC(=O)[C@@H]1CCC(=O)N1", "values": [{"measurement": "ED50", "setting": "Rattus norvegicus [1]", "value": 0.12, "unit": "µg"}, {"measurement": "Potency", "setting": "Rattus norvegicus [2]", "value": 1.8}]}, {"smiles": "CCNC(=O)[C@@H]1CCCN1C(=O)[C@H](CCCN=C(N)N)NC(=O)[C@H](CC(C)C)NC(=O)[C@@H](Cc1ccc2ccccc2c1)NC(=O)[C@H](Cc1ccc(O)cc1)NC(=O)[C@H](CO)NC(=O)[C@H](Cc1cccc2ccccc12)NC(=O)[C@H](Cc1c[nH]cn1)NC(=O)[C@@H]1CCC(=O)N1", "values": [{"measurement": "ED50", "setting": "Rattus norvegicus [1]", "value": 0.16, "unit": "µg"}, {"measurement": "Potency", "setting": "Rattus norvegicus [2]", "value": 0.9}]}, {"smiles": "CCNC(=O)[C@@H]1CCCN1C(=O)[C@H](CCCN=C(N)N)NC(=O)[C@H](CC(C)C)NC(=O)[C@@H](CC(c1ccccc1)c1ccccc1)NC(=O)[C@H](Cc1ccc(O)cc1)NC(=O)[C@H](CO)NC(=O)[C@H](Cc1c[nH]c2ccccc12)NC(=O)[C@H](Cc1c[nH]cn1)NC(=O)[C@@H]1CCC(=O)N1", "values": [{"measurement": "ED50", "setting": "Rattus norvegicus [1]", "value": 0.11, "unit": "µg"}, {"measurement": "Potency", "setting": "Rattus norvegicus [2]", "value": 0.9}]}, {"smiles": "Cc1cc(C)c(C[C@@H](NC(=O)[C@H](Cc2ccc(O)cc2)NC(=O)[C@H](CO)NC(=O)[C@H](Cc2c[nH]c3ccccc23)NC(=O)[C@H](Cc2c[nH]cn2)NC(=O)[C@@H]2CCC(=O)N2)C(=O)N(C)[C@@H](CC(C)C)C(=O)N[C@@H](CCCN=C(N)N)C(=O)N2CCC[C@H]2C(=O)NCC(N)=O)c(C)c1", "values": [{"measurement": "Potency", "setting": "Rattus norvegicus [2]", "value": 1.1}]}, {"smiles": "CCNC(=O)[C@@H]1CCCN1C(=O)[C@H](CCCN=C(N)N)NC(=O)[C@H](CC(C)C)NC(=O)[C@@H](Cc1ccc2ccccc2c1)NC(=O)[C@H](Cc1ccc(O)cc1)NC(=O)[C@H](CO)NC(=O)[C@H](Cc1c[nH]c2ccccc12)NC(=O)[C@H](Cc1c[nH]cn1)NC(=O)[C@@H]1CCC(=O)N1", "values": [{"measurement": "ED50", "setting": "Rattus norvegicus [1]", "value": 0.22, "unit": "µg"}, {"measurement": "Potency", "setting": "Rattus norvegicus [2]", "value": 0.9}]}, {"smiles": "CCNC(=O)[C@@H]1CCCN1C(=O)[C@H](CCCN=C(N)N)NC(=O)[C@H](CC(C)C)NC(=O)[C@@H](Cc1c[nH]c2ccccc12)NC(=O)[C@H](Cc1ccc(O)cc1)NC(=O)[C@H](CO)NC(=O)[C@H](Cc1c[nH]c2ccccc12)NC(=O)[C@H](Cc1c[nH]cn1)NC(=O)[C@@H]1CCC(=O)N1", "values": [{"measurement": "ED50", "setting": "Rattus norvegicus [1]", "value": 0.14, "unit": "µg"}, {"measurement": "Potency", "setting": "Rattus norvegicus [2]", "value": 1}]}, {"smiles": "CC(C)C[C@H](NC(=O)[C@@H](Cc1c2ccccc2cc2ccccc12)NC(=O)[C@H](Cc1ccc(O)cc1)NC(=O)[C@H](CO)NC(=O)[C@H](Cc1c[nH]c2ccccc12)NC(=O)[C@H](Cc1c[nH]cn1)NC(=O)[C@@H]1CCC(=O)N1)C(=O)N[C@@H](CCCN=C(N)N)C(=O)N1CCC[C@H]1C(=O)NCC(N)=O", "values": [{"measurement": "ED50", "setting": "Rattus norvegicus [1]", "value": 0.27, "unit": "µg"}, {"measurement": "Potency", "setting": "Rattus norvegicus [2]", "value": 0.5}]}, {"smiles": "CC(C)C[C@H](NC(=O)[C@@H](Cc1ccc(-c2ccccc2)cc1)NC(=O)[C@H](Cc1ccc(O)cc1)NC(=O)[C@H](CO)NC(=O)[C@H](Cc1c[nH]c2ccccc12)NC(=O)[C@H](Cc1c[nH]cn1)NC(=O)[C@@H]1CCC(=O)N1)C(=O)N[C@@H](CCCN=C(N)N)C(=O)N1CCC[C@H]1C(=O)NCC(N)=O", "values": [{"measurement": "Potency", "setting": "Rattus norvegicus [2]", "value": 1.4}]}, {"smiles": "CC(C)C[C@H](NC(=O)[C@@H](Cc1ccc2ccccc2c1Br)NC(=O)[C@H](Cc1ccc(O)cc1)NC(=O)[C@H](CO)NC(=O)[C@H](Cc1c[nH]c2ccccc12)NC(=O)[C@H](Cc1c[nH]cn1)NC(=O)[C@@H]1CCC(=O)N1)C(=O)N[C@@H](CCCN=C(N)N)C(=O)N1CCC[C@H]1C(=O)NCC(N)=O", "values": [{"measurement": "ED50", "setting": "Rattus norvegicus [1]", "value": 0.15, "unit": "µg"}, {"measurement": "Potency", "setting": "Rattus norvegicus [2]", "value": 1}]}, {"smiles": "COc1cc(C[C@@H](NC(=O)[C@H](Cc2ccc(O)cc2)NC(=O)[C@H](CO)NC(=O)[C@H](Cc2c[nH]c3ccccc23)NC(=O)[C@H](Cc2c[nH]cn2)NC(=O)[C@@H]2CCC(=O)N2)C(=O)N[C@@H](CC(C)C)C(=O)N[C@@H](CCCN=C(N)N)C(=O)N2CCC[C@H]2C(=O)NCC(N)=O)cc(OC)c1OC", "values": [{"measurement": "ED50", "setting": "Rattus norvegicus [1]", "value": 0.09, "unit": "µg"}, {"measurement": "Potency", "setting": "Rattus norvegicus [2]", "value": 1.4}]}, {"smiles": "CC(C)C[C@H](NC(=O)[C@@H](CC1CCCCC1)NC(=O)[C@H](Cc1ccc(O)cc1)NC(=O)[C@H](CO)NC(=O)[C@H](Cc1c[nH]c2ccccc12)NC(=O)[C@H](Cc1c[nH]cn1)NC(=O)[C@@H]1CCC(=O)N1)C(=O)N[C@@H](CCCN=C(N)N)C(=O)N1CCC[C@H]1C(=O)NCC(N)=O", "values": [{"measurement": "ED50", "setting": "Rattus norvegicus [1]", "value": 0.3, "unit": "µg"}, {"measurement": "Potency", "setting": "Rattus norvegicus [2]", "value": 0.5}]}, {"smiles": "CC(C)C[C@H](NC(=O)[C@@H](Cc1ccc(C(F)(F)F)cc1)NC(=O)[C@H](Cc1ccc(O)cc1)NC(=O)[C@H](CO)NC(=O)[C@H](Cc1c[nH]c2ccccc12)NC(=O)[C@H](Cc1c[nH]cn1)NC(=O)[C@@H]1CCC(=O)N1)C(=O)N[C@@H](CCCN=C(N)N)C(=O)N1CCC[C@H]1C(=O)NCC(N)=O", "values": [{"measurement": "ED50", "setting": "Rattus norvegicus [1]", "value": 0.11, "unit": "µg"}, {"measurement": "Potency", "setting": "Rattus norvegicus [2]", "value": 1.4}]}, {"smiles": "CC(C)C[C@H](NC(=O)[C@@H](Cc1c(F)c(F)c(F)c(F)c1F)NC(=O)[C@H](Cc1ccc(O)cc1)NC(=O)[C@H](CO)NC(=O)[C@H](Cc1c[nH]c2ccccc12)NC(=O)[C@H](Cc1c[nH]cn1)NC(=O)[C@@H]1CCC(=O)N1)C(=O)N[C@@H](CCCN=C(N)N)C(=O)N1CCC[C@H]1C(=O)NCC(N)=O", "values": [{"measurement": "ED50", "setting": "Rattus norvegicus [1]", "value": 0.12, "unit": "µg"}, {"measurement": "Potency", "setting": "Rattus norvegicus [2]", "value": 1.2}]}, {"smiles": "Cc1cc(C)c(C[C@@H](NC(=O)[C@H](Cc2ccc(O)cc2)NC(=O)[C@H](CO)NC(=O)[C@H](Cc2c[nH]c3ccccc23)NC(=O)[C@H](Cc2c[nH]cn2)NC(=O)[C@@H]2CCC(=O)N2)C(=O)N[C@@H](CC(C)C)C(=O)N[C@@H](CCCN=C(N)N)C(=O)N2CCC[C@H]2C(=O)NCC(N)=O)c(C)c1", "values": [{"measurement": "ED50", "setting": "Rattus norvegicus [1]", "value": 0.07, "unit": "µg"}, {"measurement": "Potency", "setting": "Rattus norvegicus [2]", "value": 2}]}, {"smiles": "CC(C)C[C@H](NC(=O)[C@@H](Cc1ccc2ccccc2c1)NC(=O)[C@H](Cc1ccc(O)cc1)NC(=O)[C@H](CO)NC(=O)[C@H](Cc1c[nH]c2ccccc12)NC(=O)[C@H](Cc1c[nH]cn1)NC(=O)[C@@H]1CCC(=O)N1)C(=O)N[C@@H](CCCN=C(N)N)C(=O)N1CCC[C@H]1C(=O)NCC(N)=O", "values": [{"measurement": "ED50", "setting": "Rattus norvegicus [1]", "value": 0.07, "unit": "µg"}, {"measurement": "Potency", "setting": "Rattus norvegicus [2]", "value": 1.9}]}]}
